Source: article PMC3190289 (Clinical and Experimental Gastroenterology, 2011)
Read-outs that look alike come from different tables or passages of the source.

Legend:
[1] = Plasma pharmacokinetics after single oral doses in healthy subjects; assay type: in vivo, human; settings: for Subjects with detectable plasma concentrations: single oral dose; for AUC values in CYP2C19 poor metabolizers relative to overall means: two CYP2C19 poor metabolizer subjects
[2] = Safety analysis: treatment-emergent adverse events after single doses; assay type: in vivo, human; settings: healthy subjects; for Incidence of treatment-emergent adverse events: single-dose administration
In short: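 Open-label two-period crossover in 44 subjects aged 20–54. Each period gave one oral dose after an overnight fast of at least 8 h, with a 60-min postdose fast; washout at least 7 days. All dosed subjects were analysed. A treatment-emergent AE started or worsened after first dose and within 30 days of last dose. Terms were coded to MedDRA 13.1 system organ class and preferred term; the investigator judged relatedness. Results were summarised descriptively per regimen.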

[3] = cited from earlier work
intragastric pH = settings: cited from earlier work
[4] = postdose, single dose 60 mg, healthy subjects

SMILES	Subjects with detectable plasma concentrations ([1]; 12 hours postdose)	Subjects with detectable plasma concentrations ([1]; 16 hours postdose)	Subjects with detectable plasma concentrations ([1]; 24 hours postdose)	Time of first peak of mean plasma concentration-time curve [1, 4]	Time of second peak of mean plasma concentration-time curve [1, 4]	AUC values in CYP2C19 poor metabolizers relative to overall means [1]	Adverse events considered related to the study drug by the investigator ([2]; single dose)	Incidence of flatulence ([2]; single dose)	Incidence of headache ([2]; single dose)	Incidence of joint injury ([2]; single dose)	Incidence of treatment-emergent adverse events [2]	Time of first peak of plasma concentration-time profile ([3]; after administration)	Half-life [3]	Time of second peak of plasma concentration-time profile ([3]; postdose)	Percentage of time with intragastric pH > 4 (intragastric pH; 0–24 hours after the same dose (60 mg))	Adverse events reported by two or more subjects ([2]; single dose)	Increase in bioavailability at steady state ([3]; after five days of once-daily dosing)	Time of maximum plasma concentrations ([3]; postdose)	Percentage of time with intragastric pH > 4 (intragastric pH; 0–24 hours after the same dose (40 mg), ref 10)	Percentage of time with intragastric pH > 4 (intragastric pH; 0–24 hours after the same dose (40 mg), ref 12)
Cc1c(OCC(F)(F)F)ccnc1C[S@@+]([O-])c1nc2ccccc2[nH]1 [dexlansoprazole]	100%	88%	63%	approximately 2 hours	~5 h	substantially higher	only one adverse event (nausea)	5%	9%	5%	21%	1 to 2 h	1 to 2 h	4 to 5 h	approximately 60%					
COc1ccc2nc([S@@+]([O-])Cc3ncc(C)c(OC)c3C)[nH]c2c1 [esomeprazole]	80%	39%	9%			substantially higher					14%					No adverse event	~2.5 fold	approximately 1.6 hours	54%	52%
